# Reference: ChEMBL document CHEMBL5260822, “Structure-based design and synthesis of 2,4-diaminopyrimidines as EGFR L858R/T790M selective inhibitors for NSCLC” (Eur J Med Chem, 2017)
# Activity calls are given as the source filed them. No cut-off for these calls is given here.
# Assays:
# [1] = biological target: T1, Epidermal growth factor receptor (Homo sapiens, UniProt P00533); test: Inhibition of EGFR phosphorylation in EGF-stimulated human A-431 cells harboring wild type EGFR at 100 nM and measured after 2 hrs by Western blot analysis; assay type: cell-based
# Method in brief: (§1)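 Cells treated with compound for 2 h, then stimulated with EGF for 15 min and lysed. Lysates cleared at 12,000 × g (10 min, 4 °C), protein measured by Bradford assay, and equal amounts run on 8% SDS-PAGE and blotted to nitrocellulose. Probed for p-EGFR (Y1068), EGFR, p-ERK (T202/Y204), ERK, with tubulin or GAPDH as loading controls.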
# NCI-H1975 [2] = test: Inhibition of Erk signalling in EGF-stimulated human NCI-H1975 cells harboring EGFR L858R/T790M double mutant assessed as decrease in p-ERK level at 0.1 to 100 nM and measured after 2 hrs by Western blot analysis; assay type: cell-based; settings: dose 0.1-100 nM; method in brief: as §1
# NCI-H1975 [3] = test: Inhibition of Akt signalling in EGF-stimulated human NCI-H1975 cells harboring EGFR L858R/T790M double mutant assessed as […] at 0.1 to 100 nM and measured after 2 hrs by Western blot analysis; assay type: cell-based; settings: dose 0.1-100 nM
# [4] = system: Epidermal growth factor receptor (Homo sapiens), P00533 [L858R,T790M]; test: Inhibition of EGFR phosphorylation in EGF-stimulated human NCI-H1975 cells harboring EGFR L858R/T790M double mutant at 0.1 to 100 nM and measured after 2 hrs by Western blot analysis; assay type: cell-based; settings: dose 0.1-100 nM; method in brief: as §1
# NCI-H1975 [5] = test: Antiproliferative activity against human NCI-H1975 cells harboring EGFR L858R/T790M double mutant assessed as inhibition of cell proliferation incubated for 72 hrs by sulforhodamine B colorimetric assay; assay type: functional, cell-based; settings: NCI-H1975, 72 h
# A-431 = test: Antiproliferative activity against human A-431 cells harboring wild type EGFR assessed as inhibition of cell proliferation incubated for 72 hrs by sulforhodamine B colorimetric assay; assay type: functional, cell-based; settings: A-431, 72 h
# [6] = biological target: Epidermal growth factor receptor (Homo sapiens, UniProt P00533, L858R/T790M); test: Inhibition of EGFR L858R/T790M mutant (unknown origin) expressed in baculovirus expression system by ELISA
# [7] = biological target: T1, Epidermal growth factor receptor; test: Inhibition of wild type EGFR (unknown origin) expressed in baculovirus expression system by ELISA
# [8] = Toxicity in BALB/c nude mouse xenografted with human NCI-H1975 cells harboring EGFR L858R/T790M mutant assessed as morphological changes in kidney at 15 to 30 mg/kg, po for 18 days by hematoxylin and eosin staining based microscopic analysis; assay type: organism-based; settings: in vivo, 432 h, dose 15-30 mg/kg, time 18 day
# Method in brief: (§2)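 H1975 subcutaneous xenografts were grown in female BALB/cA nu/nu mice (n = 6 per group), dosed at 15 or 30 mg/kg/day for 18 days or with vehicle. At the end the mice were sacrificed. Heart, kidney and liver were harvested, processed and stained with hematoxylin and eosin for routine histological examination.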
# [9] = Toxicity in BALB/c nude mouse xenografted with human NCI-H1975 cells harboring EGFR L858R/T790M mutant assessed as morphological changes in liver at 15 to 30 mg/kg, po for 18 days by hematoxylin and eosin staining based microscopic analysis; assay type: organism-based; settings: in vivo, 432 h, dose 15-30 mg/kg, time 18 day; method in brief: as §2
# [10] = system: Epidermal growth factor receptor (Homo sapiens), P00533 [L858R,T790M]; test: In vivo inhibition of EGFR in BALB/c nude mouse xenografted with human NCI-H1975 cells harboring EGFR L858R/T790M mutant assessed as decrease in phosphorylated-EGFR level at 15 to 30 mg/kg, po for 18 days by western blot analysis; assay type: functional, organism-based; settings: dose 15-30 mg/kg, time 18.0 day
# NCI-H1975 [11] = test: Antitumor activity against human NCI-H1975 cells harboring EGFR L858R/T790M mutant xenografted in BALB/c nude mouse assessed as tumor cell proliferation at 15 to 30 mg/kg, po for 18 days by Ki-67 staining based immunohistochemical analysis; assay type: functional, organism-based; settings: dose 15-30 mg/kg, time 18.0 day
# Method in brief: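 H1975 xenograft tumors from nude mice (n = 6/group, daily dosing 18 days) were harvested, fixed in 10% formalin, paraffin-embedded and cut into 5 µm sections. Sections deparaffinized and incubated with primary anti-Ki-67 antibody at room temperature; immunoreactivity visualized with DAB.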
# [12] = Toxicity in BALB/c nude mouse xenografted with human NCI-H1975 cells harboring EGFR L858R/T790M mutant assessed as morphological changes in heart at 15 to 30 mg/kg, po for 18 days by hematoxylin and eosin staining based microscopic analysis; assay type: organism-based; settings: in vivo, 432 h, dose 15-30 mg/kg, time 18 day; method in brief: as §2
# [13] = Toxicity in BALB/c nude mouse xenografted with human NCI-H1975 cells harboring EGFR L858R/T790M mutant assessed as body weight loss at 15 to 30 mg/kg, po for 18 days; assay type: organism-based; settings: in vivo, 432 h, dose 15-30 mg/kg, time 18 day
# Method in brief: (§3)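 Female BALB/cA nu/nu mice were given 1 × 10^6 H1975 cells in 0.1 mL PBS subcutaneously in the right flank. At an average tumour volume of 100 mm3 (about 18 days post-implantation) they were randomised, n = 6 per group. Groups received 15 or 30 mg/kg/day for 18 consecutive days or vehicle. Mice were kept at constant room temperature, 12/12-h light/dark, with standard diet and water ad lib.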
# [14] = Toxicity in BALB/c nude mouse xenografted with human NCI-H1975 cells harboring EGFR L858R/T790M mutant assessed as mortality at 15 to 30 mg/kg, po for 18 days; assay type: organism-based; settings: in vivo, 432 h, dose 15-30 mg/kg, time 18 day; method in brief: as §3
# NCI-H1975 [15] = test: Antitumor activity against human NCI-H1975 cells harboring EGFR L858R/T790M mutant xenografted in BALB/c nude mouse assessed as tumor growth inhibition at 30 mg/kg, po for 18 days; assay type: functional; settings: NCI-H1975, 432 h, time 18 day, read-out: TGI
# Method in brief: (§4)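 H1975 cells (1 × 10^6 in 0.1 mL PBS) injected subcutaneously into the right flank of female nude mice. At mean tumor volume of about 100 mm3 (roughly 18 days), mice randomized, n = 6 per group, and dosed once daily for 18 days against a vehicle group. Tumor volume (0.5 × L × W²) measured every 2–3 days; tumors weighed at sacrifice. Data given as mean ± SEM.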
# NCI-H1975 [16] = test: Antitumor activity against human NCI-H1975 cells harboring EGFR L858R/T790M mutant xenografted in BALB/c nude mouse assessed as tumor growth inhibition at 15 mg/kg, po for 18 days; assay type: functional; settings: NCI-H1975, 432 h, time 18 day, read-out: TGI; method in brief: as §4
# [17] = Oral bioavailability in Sprague-Dawley rat at 10 mg/kg and measured after 24 hrs by LC-MS/MS analysis; assay type: ADME, organism-based; settings: in vivo
# Method in brief: (§5)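 Male Sprague–Dawley rats (190–220 g) dosed by oral gavage at 10 mg/kg in 5% DMSO / 95% HP-β-CD aqueous solution (20%); iv reference arm at 1 mg/kg. Blood sampled at 0.25, 0.5, 1, 2, 4, 6, 8 and 24 h, centrifuged (8000 × g, 6 min), and plasma quantified by LC–MS/MS.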
# [18] = AUC (0 to infinity) in Sprague-Dawley rat at 10 mg/kg, po and measured after 24 hrs by LC-MS/MS analysis; assay type: ADME, organism-based; parameters: dose 10 mg/kg, time 24 hrs, route po; settings: in vivo; method in brief: as §5
# [19] = Cmax in Sprague-Dawley rat at 10 mg/kg, po and measured after 24 hrs by LC-MS/MS analysis; assay type: ADME, organism-based; parameters: dose 10 mg/kg, time 24 hrs, route po; settings: in vivo; method in brief: as §5
# [20] = Half life in Sprague-Dawley rat at 10 mg/kg, po and measured after 24 hrs by LC-MS/MS analysis; assay type: ADME, organism-based; settings: in vivo; method in brief: as §5
# [21] = Volume of distribution at steady state in Sprague-Dawley rat at 1 mg/kg, iv and measured after 24 hrs by LC-MS/MS analysis; assay type: ADME, organism-based; settings: in vivo, read-out: Vdss
# [22] = Clearance in Sprague-Dawley rat at 1 mg/kg, iv and measured after 24 hrs by LC-MS/MS analysis; assay type: ADME, organism-based; settings: in vivo
# [23] = AUC (0 to infinity) in Sprague-Dawley rat at 1 mg/kg, iv and measured after 24 hrs by LC-MS/MS analysis; assay type: ADME, organism-based; parameters: time 24 hrs, dose 1 mg/kg, route iv; settings: in vivo
# [24] = Half life in Sprague-Dawley rat at 1 mg/kg, iv and measured after 24 hrs by LC-MS/MS analysis; assay type: ADME, organism-based; settings: in vivo
# [25] = Cmax in Sprague-Dawley rat at 1 mg/kg, iv and measured after 24 hrs by LC-MS/MS analysis; assay type: ADME, organism-based; parameters: dose 1 mg/kg, time 24 hrs, route iv; settings: in vivo
# [26] = biological target: Tyrosine-protein kinase BTK (Homo sapiens) (UniProt Q06187); test: Inhibition of BTK (unknown origin) at 1000 nM by DiscoverX KINOMEscan assay
# [27] = biological target: Focal adhesion kinase 1 (Homo sapiens) (UniProt Q05397); test: Inhibition of FAK (unknown origin) at 1000 nM by DiscoverX KINOMEscan assay
# [28] = biological target: Insulin receptor (Homo sapiens) (UniProt P06213); test: Inhibition of INSR (unknown origin) at 1000 nM by DiscoverX KINOMEscan assay
# [29] = biological target: Tyrosine-protein kinase JAK2 (Homo sapiens) (UniProt O60674); test: Inhibition of JAK2 (unknown origin) at 1000 nM by DiscoverX KINOMEscan assay
# [30] = system: Epidermal growth factor receptor (Homo sapiens), P00533 [L858R,T790M]; settings: NCI-H1975, dose 10.0 nM, time 2.0 hrs
# Chain of Epidermal growth factor receptor (Homo sapiens), P00533 [L858R,T790M] (P00533 whole entry T790M/L858R, looked up): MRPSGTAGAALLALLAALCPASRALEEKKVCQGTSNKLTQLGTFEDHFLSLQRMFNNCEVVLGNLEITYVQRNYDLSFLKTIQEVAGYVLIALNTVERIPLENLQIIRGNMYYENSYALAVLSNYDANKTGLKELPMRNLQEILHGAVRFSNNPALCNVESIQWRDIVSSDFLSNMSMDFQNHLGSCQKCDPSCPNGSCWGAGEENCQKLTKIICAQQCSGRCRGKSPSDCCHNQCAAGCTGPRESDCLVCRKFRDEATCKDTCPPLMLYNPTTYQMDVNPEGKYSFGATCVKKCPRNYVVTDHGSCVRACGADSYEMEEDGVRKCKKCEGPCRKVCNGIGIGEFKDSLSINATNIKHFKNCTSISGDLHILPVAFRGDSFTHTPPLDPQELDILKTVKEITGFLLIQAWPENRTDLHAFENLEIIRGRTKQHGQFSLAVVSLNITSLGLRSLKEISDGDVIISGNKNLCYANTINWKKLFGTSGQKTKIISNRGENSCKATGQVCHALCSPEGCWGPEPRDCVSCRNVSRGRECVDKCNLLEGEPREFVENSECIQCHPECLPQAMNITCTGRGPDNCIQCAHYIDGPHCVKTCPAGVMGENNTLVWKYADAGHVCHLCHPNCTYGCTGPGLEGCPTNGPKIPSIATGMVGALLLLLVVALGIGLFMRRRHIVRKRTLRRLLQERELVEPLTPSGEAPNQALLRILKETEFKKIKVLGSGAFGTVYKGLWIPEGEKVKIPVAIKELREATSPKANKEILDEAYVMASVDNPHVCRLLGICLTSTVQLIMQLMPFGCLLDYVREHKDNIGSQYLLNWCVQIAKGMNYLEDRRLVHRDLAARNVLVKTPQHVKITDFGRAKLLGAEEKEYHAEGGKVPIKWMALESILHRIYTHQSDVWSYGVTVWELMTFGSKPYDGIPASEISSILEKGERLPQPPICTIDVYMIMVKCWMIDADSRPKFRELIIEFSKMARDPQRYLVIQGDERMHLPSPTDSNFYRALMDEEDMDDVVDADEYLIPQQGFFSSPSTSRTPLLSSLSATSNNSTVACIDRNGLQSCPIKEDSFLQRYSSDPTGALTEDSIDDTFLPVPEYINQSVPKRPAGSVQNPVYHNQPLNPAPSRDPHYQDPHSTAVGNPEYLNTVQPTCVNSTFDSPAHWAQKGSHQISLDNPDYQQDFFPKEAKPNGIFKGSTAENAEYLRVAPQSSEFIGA
# T1 sequence (P00533 whole entry): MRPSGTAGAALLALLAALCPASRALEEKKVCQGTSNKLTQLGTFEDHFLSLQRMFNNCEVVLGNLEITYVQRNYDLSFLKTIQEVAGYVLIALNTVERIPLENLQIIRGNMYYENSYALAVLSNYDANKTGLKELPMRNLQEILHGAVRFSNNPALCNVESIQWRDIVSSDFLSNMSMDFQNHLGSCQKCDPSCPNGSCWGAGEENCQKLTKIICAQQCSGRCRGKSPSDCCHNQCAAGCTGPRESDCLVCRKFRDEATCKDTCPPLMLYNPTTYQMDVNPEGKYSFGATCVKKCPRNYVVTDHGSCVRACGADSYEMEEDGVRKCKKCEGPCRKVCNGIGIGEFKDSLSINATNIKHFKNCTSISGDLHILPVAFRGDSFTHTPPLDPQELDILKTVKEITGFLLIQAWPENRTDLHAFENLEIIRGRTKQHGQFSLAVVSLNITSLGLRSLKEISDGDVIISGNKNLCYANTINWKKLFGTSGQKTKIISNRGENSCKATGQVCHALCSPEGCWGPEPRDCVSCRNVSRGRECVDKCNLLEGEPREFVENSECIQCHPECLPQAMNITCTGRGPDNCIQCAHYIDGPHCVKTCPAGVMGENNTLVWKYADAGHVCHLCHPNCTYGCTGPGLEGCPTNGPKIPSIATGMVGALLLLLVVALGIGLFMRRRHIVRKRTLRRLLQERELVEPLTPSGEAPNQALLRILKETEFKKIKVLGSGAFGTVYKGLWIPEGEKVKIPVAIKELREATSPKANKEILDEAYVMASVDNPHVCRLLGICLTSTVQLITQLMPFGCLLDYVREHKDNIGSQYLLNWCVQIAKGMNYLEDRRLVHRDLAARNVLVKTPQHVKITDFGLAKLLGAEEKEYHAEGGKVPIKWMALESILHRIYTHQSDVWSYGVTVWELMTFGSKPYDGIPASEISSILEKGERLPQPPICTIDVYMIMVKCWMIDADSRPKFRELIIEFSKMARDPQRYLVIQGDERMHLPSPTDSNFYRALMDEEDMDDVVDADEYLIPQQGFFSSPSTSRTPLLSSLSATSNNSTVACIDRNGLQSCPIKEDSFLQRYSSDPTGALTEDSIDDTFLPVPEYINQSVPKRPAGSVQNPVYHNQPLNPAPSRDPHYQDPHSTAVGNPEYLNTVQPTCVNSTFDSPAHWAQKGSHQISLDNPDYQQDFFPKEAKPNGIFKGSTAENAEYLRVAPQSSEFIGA
# Chain of Tyrosine-protein kinase BTK (Homo sapiens) (Q06187 whole entry): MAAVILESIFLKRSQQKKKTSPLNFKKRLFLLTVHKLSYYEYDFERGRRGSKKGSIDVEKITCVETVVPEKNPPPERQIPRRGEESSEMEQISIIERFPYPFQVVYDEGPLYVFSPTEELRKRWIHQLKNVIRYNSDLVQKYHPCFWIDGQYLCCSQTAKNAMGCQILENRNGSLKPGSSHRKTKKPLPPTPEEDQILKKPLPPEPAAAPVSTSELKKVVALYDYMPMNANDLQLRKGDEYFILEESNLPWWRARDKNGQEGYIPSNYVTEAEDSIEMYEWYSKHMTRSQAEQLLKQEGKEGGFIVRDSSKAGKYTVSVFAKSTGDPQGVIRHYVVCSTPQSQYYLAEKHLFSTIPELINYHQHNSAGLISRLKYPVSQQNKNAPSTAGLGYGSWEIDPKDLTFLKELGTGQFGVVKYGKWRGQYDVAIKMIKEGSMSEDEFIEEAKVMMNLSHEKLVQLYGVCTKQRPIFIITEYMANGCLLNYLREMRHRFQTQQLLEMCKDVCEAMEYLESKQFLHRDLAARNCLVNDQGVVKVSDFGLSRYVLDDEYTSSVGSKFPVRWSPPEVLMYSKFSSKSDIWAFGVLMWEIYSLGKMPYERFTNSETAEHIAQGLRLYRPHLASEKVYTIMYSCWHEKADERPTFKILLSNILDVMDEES
# Chain of Focal adhesion kinase 1 (Homo sapiens) (Q05397 2-1052 limits assumed): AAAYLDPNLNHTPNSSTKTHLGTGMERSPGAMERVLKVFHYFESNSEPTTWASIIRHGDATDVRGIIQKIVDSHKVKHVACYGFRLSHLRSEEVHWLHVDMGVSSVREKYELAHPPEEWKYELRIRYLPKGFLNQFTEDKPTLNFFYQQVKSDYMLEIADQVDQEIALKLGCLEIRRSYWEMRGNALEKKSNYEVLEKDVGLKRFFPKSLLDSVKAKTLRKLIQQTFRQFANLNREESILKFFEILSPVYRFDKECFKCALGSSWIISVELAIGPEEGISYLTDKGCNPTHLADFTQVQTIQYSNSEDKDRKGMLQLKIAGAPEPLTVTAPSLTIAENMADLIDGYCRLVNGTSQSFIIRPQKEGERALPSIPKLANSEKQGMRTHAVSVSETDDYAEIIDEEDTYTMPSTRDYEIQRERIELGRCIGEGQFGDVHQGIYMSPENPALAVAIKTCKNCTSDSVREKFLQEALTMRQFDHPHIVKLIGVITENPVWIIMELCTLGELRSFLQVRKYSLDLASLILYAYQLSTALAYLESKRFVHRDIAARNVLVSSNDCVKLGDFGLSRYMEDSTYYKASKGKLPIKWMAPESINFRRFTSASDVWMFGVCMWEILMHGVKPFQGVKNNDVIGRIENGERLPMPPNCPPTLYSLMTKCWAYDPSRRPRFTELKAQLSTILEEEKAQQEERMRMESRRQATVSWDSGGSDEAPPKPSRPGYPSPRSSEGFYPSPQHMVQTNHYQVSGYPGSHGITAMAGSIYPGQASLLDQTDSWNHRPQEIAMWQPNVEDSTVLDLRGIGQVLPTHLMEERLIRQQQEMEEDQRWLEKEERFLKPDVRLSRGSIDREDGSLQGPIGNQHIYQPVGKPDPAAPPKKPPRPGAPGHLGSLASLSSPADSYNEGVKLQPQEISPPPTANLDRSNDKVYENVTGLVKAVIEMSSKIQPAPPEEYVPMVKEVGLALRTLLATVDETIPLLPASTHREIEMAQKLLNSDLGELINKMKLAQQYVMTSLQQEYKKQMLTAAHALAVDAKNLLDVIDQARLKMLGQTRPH
smiles,measurement,setting,value
C=CC(=O)Nc1cc(Nc2ncc(Br)c(Nc3ccc4c(c3)CCC4)n2)c(OC)cc1N1CCN(C)CC1,inhibition,[1],inactive
same,inhibition,NCI-H1975 [2],Dose-Dependent Effect
same,inhibition,NCI-H1975 [3],Dose-Dependent Effect
same,inhibition,[4],Dose-Dependent Effect
same,IC50,NCI-H1975 [5],276 nM
same,IC50,A-431,2600 nM
same,IC50,[6],3.2 nM
same,IC50,[7],203 nM
same,Activity,[8],Non-Toxic
same,Activity,[9],Non-Toxic
same,inhibition,[10],Active
same,Activity,NCI-H1975 [11],Active
same,Activity,[12],Non-Toxic
same,Activity,[13],Non-Toxic
same,Activity,[14],Non-Toxic
same,inhibition in vivo at 30 mg/kg,NCI-H1975 [15],77%
same,inhibition in vivo at 15 mg/kg,NCI-H1975 [16],61%
same,F,[17],35.58%
same,AUC,[18],35.58 ng·h/mL
same,Cmax,[19],452 ng/mL
same,half-life,[20],212 min
same,Vd,[21],4.83 L/kg
same,clearance,[22],15.9 mL/min/kg
same,AUC,[23],1052 ng·h/mL
same,half-life,[24],310 min
same,Cmax,[25],407 ng/mL
same,inhibition,[26],Active
same,inhibition,[27],Active
same,inhibition,[28],Active
same,inhibition,[29],Active
same,inhibition,[30],Active
